Laboratory results as given in ChEMBL document CHEMBL1137561 (J Med Chem, 2007).

Columns and labels:
[1] = test system: Human immunodeficiency virus 1; assay: Antiviral activity against HIV1 with reverse transcriptase IRLL98 mutation in MT4 cells assessed as inhibition of viral induced cytopathic effect by MTT method; assay type: functional, organism-based; settings: Human immunodeficiency virus 1, MT4
[2] = Inhibition of HIV1 reverse transcriptase Y1811 mutant; parameters: species or system Human immunodeficiency virus 1
In short: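 Recombinant HIV-1 RT Y181I mutant, purified to >95%, 10 min preincubation with inhibitor. Radioactive nucleotide incorporation into poly(rA)/oligo(dT) 10:1 was followed at varied nucleotide substrate levels, sampling every 2 min for initial velocities. Inhibitor spanned 0.2–5 Ki. Ki came from Lineweaver-Burk and Dixon plots. Means ± SD of at least three experiments.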

[3] = Resistance index, Ratio of EC50 for drug-resistant HIV1 with RT K103N mutation in MT4 cells to EC50 for HIV1 NL43 in MT4 cells
[4] = biological target: Human immunodeficiency virus type 1 reverse transcriptase (Human immunodeficiency virus 1, UniProt Q72547, L100I); assay: Inhibition of HIV1 reverse transcriptase L100I mutant
[5] = Resistance index, Ratio of EC50 for drug-resistant HIV1 with RT Y188L mutation in MT4 cells to EC50 for HIV1 NL43 in MT4 cells
[6] = Selectivity index, ratio of CC50 for MT4 cells to EC50 for HIV1 NL43 infected MT4 cells; assay type: functional
[7] = test system: Human immunodeficiency virus 1; assay: Antiviral activity against HIV1 with reverse transcriptase K103N mutation in MT4 cells assessed as inhibition of viral induced cytopathic effect by MTT method; assay type: functional, organism-based; settings: Human immunodeficiency virus 1, MT4
In short: (§1)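 MT-4 cells infected with the HIV-1 NNRTI-resistant mutant strain. Viable cells scored at day 5 post-infection by the MTT tetrazolium colorimetric method. […] Values are means ± SD from at least two experiments.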

[8] = test system: Human immunodeficiency virus 1; assay: Resistance index, ratio of Ki for HIV1 reverse transcriptase Y181I mutant to Ki for wild type HIV1 3B reverse transcriptase
In short: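 Initial velocities came from radioactive nucleotide incorporation into poly(rA)/oligo(dT) 10:1, sampled every 2 min. Inhibitor spanned 0.2–5 Ki, with Lineweaver-Burk and Dixon plots. Fold-resistance is Ki mutant / Ki wild type.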

[9] = biological target: Human immunodeficiency virus type 1 reverse transcriptase (Human immunodeficiency virus 1, UniProt Q72547, V179D); assay: Inhibition of HIV1 reverse transcriptase V179D mutant
[10] = test system: Human immunodeficiency virus 1; assay: Antiviral activity against HIV1 with reverse transcriptase Y181C mutation in MT4 cells assessed as inhibition of viral induced cytopathic effect by MTT method; assay type: functional, organism-based; settings: Human immunodeficiency virus 1, MT4; in short: as §1
[11] = biological target: Human immunodeficiency virus type 1 reverse transcriptase (Human immunodeficiency virus 1, UniProt Q72547); assay: Inhibition of wild type HIV1 3B reverse transcriptase
[12] = biological target: Human immunodeficiency virus type 1 reverse transcriptase (Human immunodeficiency virus 1, UniProt Q72547, Y188L); assay: Inhibition of HIV1 reverse transcriptase Y188L mutant
[13] = test system: Human immunodeficiency virus 1; assay: Antiviral activity against HIV1 NL43 in MT4 cells assessed as inhibition of viral induced cytopathic effect after 5 days by MTT method; settings: Human immunodeficiency virus 1, NL43, MT4, 120 h
[14] = test system: Human immunodeficiency virus 1; assay: Antiviral activity against HIV1 with reverse transcriptase Y188L mutation in MT4 cells assessed as inhibition of viral induced cytopathic effect by MTT method; assay type: functional, organism-based; settings: Human immunodeficiency virus 1, MT4
In short: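 MT-4 cells infected with the HIV-1 NNRTI-resistant mutant strain. Viable cells scored at day 5 post-infection by the MTT tetrazolium colorimetric method. Values are means ± SD from at least two experiments.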

[15] = Resistance index, Ratio of EC50 for drug-resistant HIV1 with RT IRLL98 mutation in MT4 cells to EC50 for HIV1 NL43 in MT4 cells
[16] = Resistance index, Ratio of EC50 for drug-resistant HIV1 with RT Y181C mutation in MT4 cells to EC50 for HIV1 NL43 in MT4 cells
[17] = biological target: Human immunodeficiency virus type 1 reverse transcriptase (Human immunodeficiency virus 1, UniProt Q72547, K103N); assay: Inhibition of HIV1 reverse transcriptase K103N mutant
[18] = biological target: Human immunodeficiency virus type 1 reverse transcriptase (Human immunodeficiency virus 1, UniProt Q72547, V106A); assay: Inhibition of HIV1 reverse transcriptase V106A mutant
[19] = Cytotoxicity against MT4 cells after 4 days by MTT method; assay type: cell-based; settings: human
In short: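 Mock-infected (noninfected) MT-4 cells, run in parallel with the antiviral test. Viable cells read by the MTT tetrazolium colorimetric method. […] Means ± SD from at least two experiments. The top concentration was limited where compounds precipitated in the culture medium.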

Compound	EC50 [1] [nM]	Ki [2] [nM]	Ratio EC50 [3]	Ki [4] [nM]	Ratio EC50 [5]	Ratio CC50/EC50 [6]	EC50 [7] [nM]	Ratio Ki [8]	Ki [9] [nM]	EC50 [10] [nM]	Ki [11] [nM]	Ki [12] [nM]	EC50 [13] [nM]	EC50 [14] [nM]	Ratio EC50 [15]	Ratio EC50 [16]	Ki [17] [nM]	Ki [18] [nM]	CC50 at 96 h [19] [nM]
CCN(C)c1nc(C(C)c2c(F)cccc2F)c(C)c(=O)[nH]1 (centres undefined)	3	10000	67	2500	100	270000	20	250	20	2	40	4000	0.3	30	10	7	500	20	81000
CCCN(C)c1nc(C(C)c2c(F)cccc2F)c(C)c(=O)[nH]1 (centres undefined)	1	1260	17	180	50	>130000	10	42	–	0.6	30	1430	0.6	30	1.7	1	170	20	> 78000
Cc1c(C(C)c2c(F)cccc2F)nc(SC2CCCC2)[nH]c1=O (centres undefined)	120	900	225	300	–	>3000	225	180	250	97	5	1400	1	> 3000	120	97	30	500	> 3000
CCCNc1nc(C(C)c2c(F)cccc2F)c(C)c(=O)[nH]1 (centres undefined)	90	5020	125	310	–	11667	370	125	–	60	40	3110	3	> 10000	30	20	470	40	35000
CN(C)c1nc(Cc2c(F)cccc2F)cc(=O)[nH]1	2000	–	–	10000	–	>4087	> 10000	37	5000	3600	80	30000	23	> 10000	87	156	3000	500	> 94000
O=c1cc(Cc2c(F)cccc2F)nc(N2CCSCC2)[nH]1	> 10000	400	–	10000	–	>2200	> 10000	2	5000	> 10000	200	1000	35	> 10000	–	–	1500	500	> 77000
Cc1c(C(C)c2c(F)cccc2F)nc(N(C)C(C)C)[nH]c1=O (centres undefined)	1	850	12	10000	80	>162000	6	21	–	0.7	40	1190	0.5	40	2	1.4	80	30	> 81000
CCCN(C)c1nc(Cc2c(F)cccc2F)c(C)c(=O)[nH]1	55	> 20000	375	18000	800	>40500	750	–	200	39	100	> 20000	2	1600	27	19	> 20000	8	> 81000
